Reference: ChEMBL document CHEMBL4837220, “Development of tricyclic N-benzyl-4-hydroxybutanamide derivatives as inhibitors of GABA transporters mGAT1-4 with anticonvulsant, antinociceptive, and antidepressant activity” (Eur J Med Chem, 2021)
Activity calls are given as the source filed them.

How the values were obtained:
Mus musculus [1] = assay: Antidepressant activity in Albino Swiss (CD-1) mouse assessed as reduction in immobility time at 30 mg/kg, ip measured for last 4 mins of 6 mins test by forced swim test relative to control; assay type: functional; design: scale not given: the % may be the effect or the level left
Mus musculus [2] = assay: Antidepressant activity in Albino Swiss (CD-1) mouse assessed as reduction in immobility time at 8 mg/kg, ip measured for last 4 mins of 6 mins test by forced swim test relative to control; assay type: functional; design: scale not given: the % may be the effect or the level left
[3] = biological target: T1, Sodium- and chloride-dependent GABA transporter 1 (Mus musculus, UniProt P31648); assay: Inhibition of NO711 binding to mouse GAT1 expressed in human HEK293 cell line by MS binding assay
Mus musculus [4] = assay: Antidepressant activity in CD-1 mouse assessed as reduction in immobility time at 30 mg/kg, ip measured for last 4 mins of 6 mins test by forced swim test; assay type: functional, organism-based
In short: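 Male CD-1 mice, dosed i.p. 60 min before test. Mice were placed singly in cylinders with 10 cm water at 23–25 °C. Immobility (passive floating) was scored during the final 4 min of a 6-min session. Analysis by one-way ANOVA with Dunnett versus vehicle.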

Mus musculus [5] = assay: Anticonvulsant activity in Albino Swiss (CD-1) mouse model of pilocarpine-induced status epilepticus assessed as reduction in latency to occurrence of status epilepticus at 100 mg/kg, […]; assay type: functional, organism-based
[6] = biological target: T1, Sodium- and chloride-dependent GABA transporter 1; assay: Inhibition of mouse GAT1 expressed in human HEK293 cell line assessed as inhibition of [3H]GABA uptake measured after 40 mins by […]; assay type: cell-based
Mus musculus [7] = assay: Anxiolytic-like activity in Albino Swiss (CD-1) mouse assessed as increase in time spent in open arm at 30 mg/kg, ip measured for 5 mins by elevated plus maze test; assay type: functional, organism-based
In short: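 Male CD-1 mice were dosed i.p. 60 min before test. Each was placed in the centre of the plus maze facing a closed arm and video-recorded for 5 min. Measures were time in open arms and % open-arm entries of all entries. Analysis by one-way ANOVA with Dunnett; n = 7–10.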

[8] = biological target: Sodium- and chloride-dependent GABA transporter 1 (Mus musculus) (UniProt P31648); assay: Residual NO711 binding to mouse GAT1 expressed in human HEK293 cell line at 100 uM by MS binding assay relative to control
[9] = Hepatotoxicity in human HepG2 cells at 25 uM incubated for 72 hrs by MTS assay; assay type: cell-based; conditions: hepg2, 72 h
In short: (§1)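 Cells (HEK-293 or HepG2) were seeded at 0.7×10^4 per well and grown at 37 °C, 5% CO₂. Compounds at 0.1–100 µM were added in quadruplicate for 72 h, with 1% DMSO in medium as control. Viability was read by MTS absorbance at 492 nm. Analysis by one-way ANOVA with Bonferroni.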

Mus musculus [10] = assay: Antinociceptive activity in Albino Swiss (CD-1) mouse model of formalin-induced paw edema at 30 mg/kg, ip pre-treated for 30 mins followed by formalin-stimulation and measured for 15 to 30 mins by formalin test
Mus musculus [11] = assay: Antinociceptive activity in Albino Swiss (CD-1) mouse model of formalin-induced paw edema assessed as reduction in duration of nocifensive response by measuring licking/biting time at 30 mg/kg, ip pre-treated for 30 mins followed by formalin-stimulation and measured up to 5 mins; assay type: functional, organism-based
[12] = Hepatotoxicity in human HepG2 cells at 50 uM incubated for 72 hrs by MTS assay; assay type: cell-based; conditions: hepg2, 72 h; in short: as §1
Mus musculus [13] = assay: Anxiolytic-like activity in Albino Swiss (CD-1) mouse at 30 mg/kg, ip by four plate test; assay type: functional, organism-based
In short: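 Male CD-1 mice were dosed i.p. 60 min before test. After 15 s habituation on a four-plate floor, a 60 s test followed. Each plate-to-plate crossing triggered a 0.8 mA, 0.5 s shock. The number of punished crossings was counted. Analysis by one-way ANOVA with Dunnett.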

Mus musculus [14] = assay: Anticonvulsant activity in CD-1 mouse assessed as elevation of seizure threshold at 100 mg/kg, ip measured by electroconvulsive threshold test relative to control; assay type: functional
GABA transporter 4 = biological target: T2, GABA transporter 4 (Mus musculus, UniProt P31650); assay: Inhibition of mouse GAT4 expressed in human HEK293 cell line assessed as inhibition of [3H]GABA uptake measured after 40 mins by […]; assay type: cell-based
T2 sequence (P31650 whole entry): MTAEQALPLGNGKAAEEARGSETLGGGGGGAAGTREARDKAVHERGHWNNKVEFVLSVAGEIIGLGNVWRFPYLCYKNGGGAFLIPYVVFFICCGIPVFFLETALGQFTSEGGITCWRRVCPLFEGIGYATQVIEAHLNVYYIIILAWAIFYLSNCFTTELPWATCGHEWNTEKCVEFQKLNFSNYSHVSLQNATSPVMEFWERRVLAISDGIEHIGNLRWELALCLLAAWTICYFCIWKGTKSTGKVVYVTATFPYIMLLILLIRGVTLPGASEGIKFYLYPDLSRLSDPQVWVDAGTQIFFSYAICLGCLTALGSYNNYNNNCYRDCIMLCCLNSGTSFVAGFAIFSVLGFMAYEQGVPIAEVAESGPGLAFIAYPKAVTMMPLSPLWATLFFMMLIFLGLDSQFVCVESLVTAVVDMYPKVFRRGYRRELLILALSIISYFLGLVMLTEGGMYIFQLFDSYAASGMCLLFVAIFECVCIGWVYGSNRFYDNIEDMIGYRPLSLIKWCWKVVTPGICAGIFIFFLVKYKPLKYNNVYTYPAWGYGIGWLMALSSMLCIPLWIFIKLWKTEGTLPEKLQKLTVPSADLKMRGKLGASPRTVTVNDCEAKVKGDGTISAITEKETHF

[15] = Effect on locomotor activity in Albino Swiss (CD-1) mouse at 30 mg/kg, ip; assay type: ADME, organism-based; conditions: in vivo
In short: (§2)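 Male CD-1 mice were habituated to activity cages for 15 min, then dosed i.p. 60 min before test. Light-beam crossings were counted over 30 min in 6-min bins (0–30 min). Analysis by repeated measures ANOVA with Bonferroni.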

[16] = Hepatotoxicity in human HepG2 cells at 100 uM incubated for 72 hrs by MTS assay; assay type: cell-based; conditions: hepg2, 72 h; in short: as §1
HEK293 = assay: Cytotoxicity in human HEK293 cells assessed as reduction in cell viability at 1 uM incubated for 72 hrs by MTS assay; assay type: cell-based; conditions: hek293, 72 h; in short: as §1
GABA transporter 2 = biological target: T3, GABA transporter 2 (Mus musculus, UniProt P31651); assay: Inhibition of mouse GAT2 expressed in human HEK293 cell line assessed as inhibition of [3H]GABA uptake measured after 40 mins by […]; assay type: cell-based
T3 sequence (P31651 whole entry): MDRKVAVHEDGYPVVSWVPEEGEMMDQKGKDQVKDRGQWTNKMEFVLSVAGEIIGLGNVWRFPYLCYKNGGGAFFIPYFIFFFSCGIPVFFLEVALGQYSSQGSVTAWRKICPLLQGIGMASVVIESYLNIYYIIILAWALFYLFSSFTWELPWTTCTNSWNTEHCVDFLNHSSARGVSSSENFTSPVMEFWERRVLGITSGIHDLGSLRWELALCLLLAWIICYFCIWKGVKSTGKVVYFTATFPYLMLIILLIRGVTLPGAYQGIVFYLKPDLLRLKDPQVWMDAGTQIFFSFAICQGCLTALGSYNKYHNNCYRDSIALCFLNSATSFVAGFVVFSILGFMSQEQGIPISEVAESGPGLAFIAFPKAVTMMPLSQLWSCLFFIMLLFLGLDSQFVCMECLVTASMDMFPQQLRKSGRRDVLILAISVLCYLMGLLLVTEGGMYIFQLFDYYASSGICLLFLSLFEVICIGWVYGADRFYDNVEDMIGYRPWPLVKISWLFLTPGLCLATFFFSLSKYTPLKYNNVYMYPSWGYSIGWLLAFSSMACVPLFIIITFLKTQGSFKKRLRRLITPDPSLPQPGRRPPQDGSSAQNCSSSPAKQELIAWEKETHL

Mus musculus [17] = assay: Anticonvulsant activity in Albino Swiss (CD-1) mouse assessed as tonic seizures at 100 mg/kg, ip measured after 0.2 secs by maximal electroshock seizure test; assay type: functional; conditions: time 0.2 sec, 5.556e-05 h
In short: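 Male CD-1 mice (18–22 g), dosed i.p. 60 min before test. A 25 mA, 0.2 s stimulus was given via auricular electrodes. Endpoint was tonic hind limb extension, expressed as % of mice with extension per group; n = 6.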

Mus musculus [18] = assay: Antidepressant-like activity in C57BL/6J mouse assessed as decrease in immobility time at 30 mg/kg, ip measured during last 4 mins of 6 mins test by tail suspension test
Mus musculus [19] = assay: Anticonvulsive activity in Albino Swiss (CD-1) mouse assessed as protection against pentylenetetrazole-induced seizure at 100 mg/kg, ip administered 60 mins prior to pentylenetetrazole challenge and measured for 30 mins; assay type: functional, organism-based
In short: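 Male CD-1 mice were given test compound or vehicle i.p. and 60 min later PTZ 100 mg/kg s.c. Mice were observed singly for 30 min, recording latency to first seizure episode and number of seizure episodes. Analysis by one-way ANOVA with Dunnett; n = 10–12.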

[20] = Effect on locomotor activity in Albino Swiss (CD-1) mouse at 30 mg/kg, ip after 24 to 30 mins; assay type: ADME, organism-based; conditions: in vivo, time 24-30 min; in short: as §2

Structure (SMILES)	Activity (Mus musculus [2])	Activity (Mus musculus [5])	IC50 [6] [µM]	Activity (Mus musculus [7])	residual activity [8] [%]	Activity [9]	Activity (Mus musculus [10])	Activity [12]	Activity (Mus musculus [13])	Activity (Mus musculus [14]) [%]	IC50 (GABA transporter 4) [µM]	Activity [16]	Activity (HEK293)	IC50 (GABA transporter 2) [µM]	Activity (Mus musculus [17]) [%]	Activity (Mus musculus [18])	further results
Cc1ccsc1C(=CCCN1CCC[C@@H](C(=O)O)C1)c1sccc1C [TIAGABINE]	59%	–	–	–	–	–	–	–	–	–	–	–	–	–	–	–	Activity (Mus musculus [1]): 97.4%; pKi [3]: 7.43
Cc1ccc(CNC(=O)C(CCO)N(C)CCC=C2c3ccccc3CCc3ccccc32)cc1 (centres undefined)	–	Active	14.1	inactive	53	Non-Toxic	Active	Toxic	inactive	90	10.7	Toxic	Non-Toxic	4.57	83	Active	Activity (Mus musculus [4]): Active; Activity (Mus musculus [11]): Active; Activity [15]: Non-Toxic
CN(CCC=C1c2ccccc2C=Cc2ccccc21)C(CCO)C(=O)NCc1ccccc1 (centres undefined)	Dose-Dependent Effect	inactive	21.9	inactive	75	Non-Toxic	Active	Toxic	inactive	43	9.55	Toxic	Non-Toxic	15.5	83	Active	Activity (Mus musculus [19]): inactive; Activity [20]: Non-Toxic
